High-throughput results deposited in PubChem by several laboratories.
T cruzi inh = blocks replication of Trypanosoma cruzi | hit rate 1.4% among 300,000 | AID 1885 | T. cruzi beta-gal in NIH3T3, luminescence, 90 h | inhibition, % (no concentration beside the values);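 active = mean inhibition across valid replicates above about 55%, limit read from the data; inconclusive = mean below that limit but half or more replicates reach it; inactive = mean below it, under half of replicates reach it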;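 note: signal also drops with host cell toxicity which is not excluded here; 0% = plate median of DMSO wells and 100% = zero luminescence signal; higher percent means less beta-gal luminescence so fewer parasites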
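System: Mouse NIH/3T3 fibroblasts infected with β-gal-expressing T. cruzi Tulahuen C4 | Quantity: NIH/3T3 cells, 5,000 per well | Reagent: 5000 reporter trypomastigotes per well | Dosing: Compound pinned at 50 nL/well, DMSO | Schedule: 3 h host attachment, then at least 90 h co-culture | Detection: GalScreen luminescence, 60 min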
aSyn 5UTR inh = MLPCN primary screen, SNCA 5' untranslated region. inhibition, % (tested at 7.5 µM). AID 1813. hit rate 0.82% among 300,000. alpha-synuclein 5'UTR reporter, inhibitor activity; in the data active = inhibition above about 60%; inconclusive = no clear call, values can overlap the other calls;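 note: H4 neuroglioblastoma cells stably carrying SNCA 5'UTR luciferase fusion; 0% = DMSO wells and 100% = positive control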
Mdm2-MdmX inh = human Mdm2/MdmX binding inhibition. SaOS-2 split-luciferase Mdm2/MdmX complementation, luminescence. inhibition, % at 8 µM. O15151+Q00987. hit rate 3% among 330,000. AID 485346;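 active = inhibition of at least 50% at 8 µM in the primary screen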
Target sequence (O15151 whole entry, looked up): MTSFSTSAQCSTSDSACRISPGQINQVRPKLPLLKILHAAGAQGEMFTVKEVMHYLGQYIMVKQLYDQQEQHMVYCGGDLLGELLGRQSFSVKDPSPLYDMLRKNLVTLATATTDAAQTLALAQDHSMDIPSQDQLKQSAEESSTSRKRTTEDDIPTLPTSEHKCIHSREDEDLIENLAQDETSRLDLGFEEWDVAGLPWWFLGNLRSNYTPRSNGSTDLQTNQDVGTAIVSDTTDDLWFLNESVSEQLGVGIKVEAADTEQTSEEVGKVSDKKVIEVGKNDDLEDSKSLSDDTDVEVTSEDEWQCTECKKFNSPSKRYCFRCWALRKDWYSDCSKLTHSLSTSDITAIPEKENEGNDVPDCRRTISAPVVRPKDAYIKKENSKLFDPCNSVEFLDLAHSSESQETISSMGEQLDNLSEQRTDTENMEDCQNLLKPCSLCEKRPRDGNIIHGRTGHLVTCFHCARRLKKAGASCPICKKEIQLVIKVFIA
Target sequence (Q00987 whole entry, looked up): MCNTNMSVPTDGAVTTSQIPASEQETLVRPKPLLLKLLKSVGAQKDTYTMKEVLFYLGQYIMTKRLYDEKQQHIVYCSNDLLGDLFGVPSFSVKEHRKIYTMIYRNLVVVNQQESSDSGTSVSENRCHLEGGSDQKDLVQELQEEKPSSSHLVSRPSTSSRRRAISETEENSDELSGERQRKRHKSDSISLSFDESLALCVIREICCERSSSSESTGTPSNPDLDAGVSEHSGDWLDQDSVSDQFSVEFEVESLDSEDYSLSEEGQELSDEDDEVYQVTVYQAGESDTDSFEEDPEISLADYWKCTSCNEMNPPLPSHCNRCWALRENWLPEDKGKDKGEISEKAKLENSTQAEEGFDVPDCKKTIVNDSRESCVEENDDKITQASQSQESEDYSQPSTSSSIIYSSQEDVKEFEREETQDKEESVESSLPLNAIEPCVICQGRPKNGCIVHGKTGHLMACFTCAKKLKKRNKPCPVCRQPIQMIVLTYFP
SKKanGAS inh = SKKanGAS growth inhibition; S. pyogenes SKKanGAS, kanamycin growth, BacTiter-Glo, 6 h; inhibition, % at 7.5 µM; hit rate 1.3% among 300,000;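 active = mean replicate score, as percent of positive control median, at least 50; inconclusive = mean below 50 but one replicate at or above 50; inactive = mean and every replicate below 50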;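 note: strain carries kanamycin resistance gene driven by streptokinase promoter and grows in 40 µg/ml kanamycin; loss of luminescence reflects streptokinase promoter inhibition or plain growth inhibition; 0% = median of DMSO wells and 100% = positive control at its reference dose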
CSC inhib = cancer stem cell inhibition; cancer stem cell-like cells viability, luminescence; inhibition, % at 7.5 µM; hit rate 1.1% among 300,000; in the data active = inhibition above about 75%; inconclusive = no clear call, values can overlap the other calls; tested in HMLE shEcad cells
Mdm2-MdmX conf = human Mdm2/MdmX binding inhibition, confirmed; shares compounds with Mdm2-MdmX inh; luminescent assay; inhibition, % at 8 µM; hit rate 55% among 10,000; AID 489028; in the data active = inhibition above about 40%
FLuc counter = inhibits full-length luciferase, flagging false Mdm2/MdmX hits; shares compounds with Mdm2-MdmX inh; SaOS-2 full-length luciferase counterscreen, luminescence; inhibition, % at 8 µM; hit rate 77% among 6,200; AID 504607;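 active = mean inhibition at 8 µM reaching about 37%, which flags the compound as non-specific, limit read from the data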;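 note: p53-null SaOS-2 cells with luciferase driven by a doxycycline-inducible promoter; compound on cells about two nights before reading with doxycycline added after day one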
Numbers without * were called inactive; ? = inconclusive; / = not tested or not shown. Only some compounds are listed: those with a hit (about 5.4% of all), similar ones and a draw of the others.

SMILES	T cruzi inh	aSyn 5UTR inh	Mdm2-MdmX inh	SKKanGAS inh	CSC inhib	Mdm2-MdmX conf	FLuc counter
C=C(C)COc1ccc(-c2n[nH]c(C)c2Oc2ccccc2OC)c(O)c1	6	-23	33	4	-7	/	/
COc1ccc(/C=C2/SC(=S)N(CCCC(=O)N3CCN(C)CC3)C2=O)cc1	15	4	55*	1	3	34	32
O=C(/C=C/c1cccs1)Nc1cccc(NC(=O)/C=C/c2cccs2)n1	43	-181	-13	40	6	/	/
CC(C)NS(=O)(=O)c1ccc(Br)c(C(=O)OC(C)C(=O)NC2CCCCC2C)c1 (stereo unspecified)	-4	-8	33	-1	0	/	/
O=C(Nc1cc(Cl)ccc1O)c1snnc1-c1ccccc1	4	6	93*	6	47	58*	23
Cc1cccc(NC(=O)C(C)Sc2nc3ccccc3c(=O)n2CCCN2CCOCC2)c1 (stereo unspecified)	/	/	89*	/	/	71*	51*
Cc1ccc([N+](=O)[O-])cc1NC(=O)c1ccc2c(c1)OCO2	-17	-21	-10	-15	-8	/	/
O=C1C=CCC(/C=C/c2ccccc2)O1 (stereo unspecified)	31	-104	61*	3	12	48*	12
CN(C(=O)COC(=O)CCc1c[nH]c2ccccc12)c1ccccc1	-9	-10	-27	-5	/	/	/
O=C(/C=C/c1ccc2ccccc2n1)c1cc(Cl)ccc1O	4	-69	-31	3	18	/	/
CC1CCN(S(=O)(=O)c2ccc(NC(=S)NC(=O)c3ccc(Cl)cc3)cc2)CC1	-2	2	54*	-3	0	36	72*
Cc1ccc(CNC(=O)COc2ccc(C(=O)c3ccc(F)cc3)cc2)cc1	-29	-14	51*	-13	56	54*	64*
CN(C(=S)Nc1ccc(SC(F)F)cc1)C(c1ccccc1)c1ccccc1	-5	22	56*	22	?	7	/
O=C(Nc1nncs1)C1COc2ccccc2O1 (stereo unspecified)	-4	-39	-23	-4	/	/	/
COC(=O)c1ccccc1NC(=O)c1cc(-c2cccs2)on1	-10	-49	60*	-5	3	-8	/
N[C@@H](Cc1cc(I)c(Oc2cc(I)c(O)c(I)c2)c(I)c1)C(=O)O	2	-8	26	19	46	/	/
COc1ccccc1N=c1oc2c(OC)cccc2cc1C(=O)NCc1ccco1	21	6	51*	5	-17	3	/
Cn1cccc1/C=N\NC(=O)C1COc2ccc(C(C)(C)C)cc2O1 (stereo unspecified)	-22	-5	18	1	0	/	/
COc1ccc(NC(=O)c2cc3c(=O)n(C)c4ccccc4c3n2C)cc1OC	21	-36	59*	1	13	32	/
CCOC(=O)C1=Nc2ccccc2C1=[N+]=[N-]	30	21	51*	103*	-4	9	/
CCOC(=O)c1ccc(Oc2cn[nH]c2-c2ccc(O)cc2O)cc1	-2	7	22	46	14	/	/
CCOC(=O)[C@H]1[C@H]2COc3ccc(Br)cc3[C@@H]2N2C(=O)c3ccc(Cl)cc3NC(=O)[C@@]12C	/	/	54*	/	33	34	/
O=C(Nc1nnc(-c2ccccc2F)s1)Nc1ccccc1F	-17	-155	1	-5	-3	/	/
COc1ccc(S(=O)(=O)N2CCN(C(=O)CCNC(=O)c3ccccc3Cl)CC2)cc1	/	/	-7	/	-16	/	/
COC(=O)c1cnn(-c2ccccc2)c1/C=N/NC(=S)Nc1ccc(Cl)cc1	-21	-15	52*	1	5	54*	54*
SMILES	T cruzi inh	aSyn 5UTR inh	Mdm2-MdmX inh	SKKanGAS inh	CSC inhib	Mdm2-MdmX conf	FLuc counter
O=C1c2ccccc2C(=O)c2c(Nc3ccc(CCO)cc3)ccc(O)c21	-1	10	72*	83*	88*	35	33
O=C(N/N=C/c1sc2ccccc2c1O)c1ccccc1	21	82*	68*	90*	35	67*	41*
CCN(CC)S(=O)(=O)c1ccc(C(=O)Nc2nnc(CSC)o2)cc1	-18	4	25	1	16	/	/
COc1ccccc1N1CCN(C2CCCN(C(=O)CN3CCCC3=O)C2)CC1 (stereo unspecified)	4	11	3	-1	-2	/	/
Cc1ccc2nc3sc(C(=O)N4CCOCC4)c(N)c3cc2c1	12	100*	59*	-22	-10	61*	103*
CC(C)CC(=O)NC(c1cccs1)c1ccc2cccnc2c1O (stereo unspecified)	60*	74*	72*	?	102*	85*	25
CCN1CCN(Cc2c(O)ccc3c2O/C(=C\C=C\c2ccccc2)C3=O)CC1	8	-33	96*	-3	7	59*	37*
CC(C)(C)c1cc(-c2nc(N)nc(N)n2)c(O)c(C(C)(C)C)c1	/	/	68*	/	126*	6	/
Cc1noc(C)c1CSc1nc2[nH]ncc2c(=O)n1-c1ccccc1	-41	?	69*	3	-7	68*	61*
O=P(Cc1ccccn1)(c1ccccc1)c1ccccc1	-4	6	-11	-1	-15	/	/
O=C1c2ccccc2NC(c2ccc(-c3ccc(Br)cc3)o2)N1O (stereo unspecified)	21	41	73*	10	103*	56*	31
Cn1c(N2CCN(C(c3ccccc3)c3ccccc3)CC2)nc2c1c(=O)[nH]c(=O)n2C	2	-11	60*	3	19	58*	87*
CCCCN(C(=O)CSc1nnc(-c2ccccc2)o1)c1c(N)n(CCC)c(=O)[nH]c1=O	/	/	-26	/	/	/	/
COC(=O)[C@]1(Cc2ccccc2)N[C@H](c2ccc(-c3ccc(Cl)c(Cl)c3)cc2)[C@@H]2C(=O)N(C)C(=O)[C@@H]21	27	31	56*	10	6	51*	82*
CC(C)c1onc(C(=O)N2CCN(C(c3ccccc3)c3ccccc3)CC2)c1[N+](=O)[O-]	57*	-11	74*	9	49	94*	64*
Fc1ccc2cc(-c3ccccc3F)ncc2c1	/	/	-13	/	17	/	/
COc1cc(C(=O)NC(=S)NC(C)C)cc(OC)c1OC	-11	-33	-33	-8	-4	/	/
CCOC(=O)c1c(C)[nH]c(C)c1C(=O)CSc1nnc(-c2ccncc2)n1C	-11	-3	-4	2	-14	/	/
COc1cc(S(=O)(=O)NC2CCCCC2)c(C)cc1C	2	9	-4	9	/	/	/
COc1cccc(Nc2nc(NCCO)c3ccccc3n2)c1	21	-47	65*	1	16	62*	28
